Assay [1] can be described thus: Ratio of the amount of platinum bound per nucleotide to ri (0.01). In short, it runs like this:
(§1)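 Linear pBR322 DNA (20 μg/mL) in 10 mM NaClO₄ incubated at 37 °C with Pt compound at input Pt/nucleotide ratio ri of 0.01–0.20; 24 h for the rb/ri series, aliquots at various times for kinetics. Unbound drug removed by ethanol/0.3 M sodium acetate (pH 4.8) precipitation of DNA; Pt bound per nucleotide (rb) measured by TXRF; rb/ri given as percent; mean ± SD.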

Assay [2] is described as follows: Ratio of the amount of platinum bound per nucleotide to ri (0.05). The essentials:
as §1

A short description of assay [3]: Ratio of the amount of platinum bound per nucleotide to ri (0.10). The essentials: as §1
A short description of assay [4]: Ratio of the amount of platinum bound per nucleotide to ri (0.15). The essentials: as §1
Assay [5] is described as follows: Ratio of the amount of platinum bound per nucleotide to ri (0.20). The essentials: as §1

Take CISPLATIN: the Ratio in assay [1] was found to be 97%; in assay [2], 95%; in assay [3], 90%; in assay [4] it was 80%; in assay [5], 75%.

“Trans-[PtCl2(dimethylamine)isopropylamine)] (tdmaipa)”: the Ratio in assay [1] was found to be 85%; in assay [2], 82%; in assay [3], 76%; in assay [4] it was 70%; in assay [5] it was 68%.

These data come from ChEMBL document CHEMBL1133750, “X-Ray structure of cytotoxic trans-[PtCl(2)(dimethylamine)(isopropylamine)]: interstrand cross-link efficiency, DNA sequence specificity, and inhibition of the B-Z transition” (J Med Chem, 2000).
